# Measurements collected from several papers.
# ABL1 H396P non-phosphorylated: Tyrosine-protein kinase ABL1, non-phosphorylated (ABL1, Homo sapiens, UniProt P00519, H396P)
# ABL1 M351T phosphorylated: Tyrosine-protein kinase ABL1, phosphorylated (ABL1, Homo sapiens, UniProt P00519, M351T)
# ABL1 T315I non-phosphorylated: Tyrosine-protein kinase ABL1, non-phosphorylated (ABL1, Homo sapiens, UniProt P00519, T315I)
# ABL1 F317I phosphorylated: Tyrosine-protein kinase ABL1, phosphorylated (ABL1, Homo sapiens, UniProt P00519, F317I)
# ABL1 T315I phosphorylated: Tyrosine-protein kinase ABL1, phosphorylated (ABL1, Homo sapiens, UniProt P00519, T315I)
# ABL1 phosphorylated: Tyrosine-protein kinase ABL1, phosphorylated (ABL1, Homo sapiens, UniProt P00519)
# ABL1 H396P phosphorylated: Tyrosine-protein kinase ABL1, phosphorylated (ABL1, Homo sapiens, UniProt P00519, H396P)
Structure (SMILES),target,test,setting,remaining binding [%]
Nc1ncc2c(n1)-c1c([nH]c3ccc(C#CC4CC4)cc13)CCCC2,ABL1 H396P non-phosphorylated,"binding, competition with immobilised ligand",1 µM,93
O=C(Nc1c[nH]nc1C(=O)NC1CCNCC1)c1cc(F)cc(F)c1,ABL1 M351T phosphorylated,"binding, competition with immobilised ligand",1 µM,100
CS(=O)(=O)c1cc(C2(NC(=O)c3cncc4c3cnn4-c3ccc(F)cc3)CC2)ccn1,ABL1 M351T phosphorylated,"cell-free assay, competition with immobilised ligand",1 µM,92
C[C@H]1CCN(c2nccc(-c3cnn4ncccc34)n2)C1,"Tyrosine-protein kinase ABL1, non-phosphorylated (ABL1, Homo sapiens, UniProt P00519)",binding,1 µM,86
c1cncc(-c2cccc(Nc3nccc(NC4CCCCC4)n3)c2)c1,ABL1 T315I non-phosphorylated,"binding, competition with immobilised ligand",10 µM,79
COc1cnc(Nc2cccc(S(N)(=O)=O)c2)nc1N1CCN(c2ccccc2)CC1,ABL1 F317I phosphorylated,"binding, competition with immobilised ligand",1 µM,98
Cc1cnc(Nc2ccc(C(=O)N3CCC(N4CCCC4)CC3)cc2)nc1-c1cc2ccccc2s1,ABL1 T315I phosphorylated,"binding, competition with immobilised ligand",1 µM,2.1
C[C@@H]1CN(c2cc(-c3nn(C)c4ccc(OC5(C)CC5)cc34)ncn2)C[C@H](C)O1,ABL1 T315I non-phosphorylated,"cell-free assay, competition with immobilised ligand",1 µM,73
C[C@@H](c1ccc(-n2cnc3c(N)ncnc32)cc1)N1CCc2nn(C)c(Cc3ccccc3)c2C1=O,"Tyrosine-protein kinase ABL1, phosphorylated (ABL1, Homo sapiens, UniProt P00519, F317L)","binding, competition with immobilised ligand",0.1 µM,49
O=C(NCC1CCOCC1)c1n[nH]cc1NC(=O)c1c(F)cccc1F,ABL1 phosphorylated,"binding, competition with immobilised ligand",1 µM,85
C=CC(=O)N1CCC(C(=O)NCC(=O)N2CCN(c3nc(-c4cnc(N)nc4C(F)F)nc(N4CCOCC4)n3)CC2)CC1,ABL1 H396P non-phosphorylated,"binding, competition with immobilised ligand",1 µM,94
O=C(NCCCN1CCOCC1)c1ccc(Nc2ncc(Cl)c(-c3ccc(Cl)s3)n2)cc1,ABL1 T315I non-phosphorylated,"binding, competition with immobilised ligand",1 µM,4.5
CN(c1nccc(-c2cnn3ncccc23)n1)C1CC1,"Tyrosine-protein kinase ABL1 (ABL1, Homo sapiens, UniProt P00519, F317L)",binding,1 µM,100
O=C(c1ccc(Nc2ncc(Cl)c(-c3cc4ccccc4s3)n2)cc1)N1CCC(N2CCCC2)CC1,"Tyrosine-protein kinase ABL1, phosphorylated (ABL1, Homo sapiens, UniProt P00519, Q252H)","binding, competition with immobilised ligand",1 µM,12
CN(C)c1nccc(-c2cnn3ncccc23)n1,ABL1 phosphorylated,binding,1 µM,96
O=C(NS(=O)(=O)c1ccc(NCC2CCOCC2)c([N+](=O)[O-])c1)c1ccc(N2CCN(Cc3ccc(C(F)(F)F)cc3-c3ccc(Cl)cc3)CC2)cc1Oc1cnc2[nH]ccc2c1,ABL1 F317I phosphorylated,binding,1 µM,100
CCN1CCN(Cc2ccc(C(=O)Nc3ccc(C)c(Oc4ccc5c(c4)CC(=O)N5)c3)cc2C(F)(F)F)CC1,ABL1 H396P phosphorylated,"binding, competition with immobilised ligand",1 µM,62
O=C(NCCCN1CCOCC1)c1ccc(Nc2nccc(-c3cc4ccccc4s3)n2)cc1,ABL1 H396P phosphorylated,"binding, competition with immobilised ligand",1 µM,61
COc1ncc2cc3ccccc3nc2c1C#N,ABL1 H396P phosphorylated,"cell-free assay, competition with immobilised ligand",5 µM,97
CN(C)c1ncc(F)c(-c2cnn3ncccc23)n1,"Tyrosine-protein kinase ABL1 (ABL1, Homo sapiens, UniProt P00519, H396P)",binding,1 µM,80
O=C(Nc1cccnn1)N1CC(C/C=C/c2cncc(Oc3ccc(C(F)(F)F)cn3)n2)C1,ABL1 F317I phosphorylated,"cell-free assay, competition with immobilised ligand",1 µM,67
COc1cnc(Nc2cccc(S(N)(=O)=O)c2)nc1N1CCN(c2ccccc2)C(=O)C1,ABL1 M351T phosphorylated,"binding, competition with immobilised ligand",1 µM,84
N[C@H]1CCN(c2nccc(-c3cnn4ncccc34)n2)C1,"Tyrosine-protein kinase ABL1 (ABL1, Homo sapiens, UniProt P00519, Q252H)",binding,1 µM,59
O=C(N1CCS(=O)(=O)CC1)N1C[C@H](c2ccc(OC(F)(F)F)cc2)C[C@H](c2nc(C3CC3)no2)C1,ABL1 T315I non-phosphorylated,"cell-free assay, competition with immobilised ligand",1 µM,92
O=C(c1ccc(Nc2nccc(-c3cc4ccccc4s3)n2)cc1)N1CCC(N2CCCC2)CC1,"Tyrosine-protein kinase ABL1, non-phosphorylated (ABL1, Homo sapiens, UniProt P00519, Q252H)","binding, competition with immobilised ligand",1 µM,9.8
CC1=C(C#N)C(c2ccc3c(c2)c(NC(=O)c2ccccc2C)nn3C)C(C#N)=C(C)N1,ABL1 H396P non-phosphorylated,"cell-free assay, competition with immobilised ligand",1 µM,100
CN(CCCC(F)(F)F)c1nccc(-c2cnn3ncccc23)n1,"Tyrosine-protein kinase ABL1 (ABL1, Homo sapiens, UniProt P00519, F317I)",binding,1 µM,100
CNC(=O)Nc1ccc2c(c1)[C@@]1(CC2)OC(=O)N(CC(=O)N(Cc2ccc(F)cc2)[C@@H](C)C(F)(F)F)C1=O,ABL1 T315I phosphorylated,"cell-free assay, competition with immobilised ligand",1 µM,87
O=C(c1ccc(Nc2ncc(Cl)c(-c3ccc(Cl)s3)n2)cc1)N1CCC(N2CCCC2)CC1,ABL1 F317I phosphorylated,"binding, competition with immobilised ligand",1 µM,87
Cc1nccc(COC(=O)N2C[C@@H]3[C@@H](CNC(=O)c4ccc5[nH]nnc5c4)[C@@H]3C2)n1,ABL1 M351T phosphorylated,"cell-free assay, competition with immobilised ligand",1 µM,95
CNC(=O)[C@@H]1CC[C@@H](n2c(-c3ccc4cnccc4c3)nc3ccc(C(=O)NCc4cccc(C(N)=O)c4)cc32)C1,ABL1 F317I phosphorylated,"binding, competition with immobilised ligand",1 µM,100
